Results from ChEMBL document CHEMBL4130635, “2,4-Diaminoquinazolines as Dual Toll-like Receptor (TLR) 7/8 Modulators for the Treatment of Hepatitis B Virus” (J Med Chem, 2018).
Activity calls are given as the source filed them. The calls are words filed in the database; no cut-off is given here.

How the values were obtained:
Cynomolgus monkey [1] = assay: Proinflammatory activity in cynomolgus monkey plasma assessed as IL-6 levels at 1 mg/kg, po after 24 hrs by Luminex assay (reference value: 80 pg/ml); type: functional, Macaca fascicularis
Plasma [2] = assay: Proinflammatory activity in C57BL/6J mouse plasma assessed as TNFalpha levels at 1 mg/kg, po by multiplex assay (reference value: 70 pg/ml); type: functional
Cynomolgus monkey [3] = assay: Activation of Kupffer cells in cynomolgus monkey liver at 30 mg/kg, po after 72 hrs by CD68 staining-based immunohistochemical analysis; type: functional, organism-based; conditions: Macaca fascicularis
Summary of the method: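 Three 2.5-year-old male naive cynomolgus monkeys were dosed orally at 30 mg/kg and euthanized 72 h later. FFPE liver sections were stained for CD68 by IHC, alongside sections from unrelated control animals. Positive cells were counted over a 30 mm² area and expressed per mm². Statistics used a one-tailed t test with Welch correction.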

Plasma [4] = assay: Anti-inflammatory activity in C57BL/6J mouse plasma assessed as IL-10 levels at 30 mg/kg, po by multiplex assay (reference value: 120 pg/ml); type: functional
Summary of the method: (§1)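 Single oral gavage in 20% HP-β-CD to healthy C57BL/6 mice, groups of 15 at 0.3, 1, 3, 10 or 30 mg/kg. Three mice per group sacrificed at 0.5, 1, 2, 4 or 7 h. Plasma and liver cytokines by multiplex, maximum level reported, rounded to nearest multiple of 5.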

Cynomolgus monkey [5] = assay: Induction of ISG response in cynomolgus monkey plasma assessed as upregulation of Mx1 mRNA expression at 9 mg/kg, po after 24 hrs by Fluidigm RT-qPCR analysis (reference value: 1); type: functional, Macaca fascicularis
Summary of the method: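 Cynomolgus monkeys, single oral doses of 1, 3, 9 and 30 mg/kg with a planned 2-week wash-out between doses. Systemic ISG (ISG15, Mx1, OAS1) mRNA was measured by Fluidigm RT-qPCR at 1, 2, 4, 8 and 24 h postdose.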

Cynomolgus monkey [6] = assay: Anti-inflammatory activity in cynomolgus monkey plasma assessed as IL-10 levels at 1 mg/kg, po after 24 hrs by Luminex assay (reference value: 195 pg/ml); type: functional, Macaca fascicularis
Plasma [7] = assay: Proinflammatory activity in C57BL/6J mouse plasma assessed as IL-1beta levels at 1 mg/kg, po by multiplex assay (reference value: 60 pg/ml); type: functional, organism-based
Liver [8] = assay: Effect on cytokine profile in C57BL/6J mouse liver assessed as IL-12p70 levels at 3 mg/kg, po by multiplex assay (reference value: 5 pg/g); type: functional, organism-based; summary of the method: as §1
[9] = Cmax in C57BL/6J mouse liver at 30 mg/kg, po by LC-MS analysis; type: ADME, organism-based; set-up: dose 30 mg/kg, route oral
Summary of the method: (§2)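 Healthy C57BL/6 mice, groups of 15, given a single oral dose (0.3, 1, 3, 10 or 30 mg/kg) in 20% HP-β-CD. Blood drawn at 0.5 h. Three mice per group sacrificed at 0.5, 1, 2, 4 or 7 h, and compound in plasma and liver measured by LC−MS. Values rounded to whole numbers.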

Mus musculus = assay: Toxicity in C57BL/6J mouse at 30 mg/kg, po after 1 to 2 hrs […]; type: organism-based; conditions: in vivo
Plasma [10] = assay: Effect on cytokine profile in C57BL/6J mouse plasma assessed as IFNgamma levels at 3 mg/kg, po by multiplex assay; type: functional, organism-based; summary of the method: as §1
Hepatocyte = assay: Toxicity in human primary hepatocytes infected with HBV genotype C for 12 days followed by exposure to conditioned supernatant from at 5 uM compound treated PBMCs assessed as increase in AST level measured after 42 days relative to untreated control; type: cell-based; conditions: 1008 h
[11] = Hepatic extraction ratio in Sprague-Dawley rat hepatocytes; type: ADME, cell-based, Hepatocyte; conditions: in vivo, in the assay text read “in Sprague-Dawley rat” for “in Sprague-Dawley rat hepatocytes”, read-out: ERH
Summary of the method: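 Male Sprague-Dawley rats given 10 mg/kg po as a solution; compound measured in portal vein and systemic circulation to derive the hepatic extraction ratio.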

[12] = Cmax in C57BL/6J mouse plasma at 30 mg/kg, po by LC-MS analysis; type: ADME, organism-based; set-up: dose 30 mg/kg, route oral; summary of the method: as §2
Plasma [13] = assay: Proinflammatory activity in C57BL/6J mouse plasma assessed as CXCL-1 levels at 10 mg/kg, po by multiplex assay (reference value: 230 pg/ml); type: functional
Liver [14] = assay: Effect on cytokine profile in C57BL/6J mouse liver assessed as IL-12p70 levels at 1 mg/kg, po by multiplex assay (reference value: 5 pg/g); type: functional, organism-based; summary of the method: as §1
Plasma [15] = assay: Proinflammatory activity in C57BL/6J mouse plasma assessed as CXCL-1 levels at 30 mg/kg, po by multiplex assay (reference value: 230 pg/ml); type: functional
[16] = AUC (0 to last) in cynomolgus monkey plasma at 30 mg/kg, po by LC-MS analysis; type: ADME, organism-based, Macaca fascicularis; set-up: dose 30 mg/kg, route oral, time 0 - last
Summary of the method: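 Healthy cynomolgus monkeys received single oral doses of 1, 3, 9 and 30 mg/kg, with a 2-week wash-out between doses. Systemic compound concentrations were measured by LC–MS at 0.25, 0.5, 1, 2, 4, 8 and 24 h postdose.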

[17] = Intrinsic clearance in rat liver microsomes assessed per mg protein at 1 uM up to 60 mins; type: ADME, microsome; conditions: read-out: CLH
[18] = AUC (0 to last) in C57BL/6J mouse liver at 30 mg/kg, po by LC-MS analysis; type: ADME, organism-based; conditions: in vivo
Summary of the method: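 Healthy C57BL/6 mice were dosed once by mouth at 0.3, 1, 3, 10 or 30 mg/kg in 20% HP-β-CD, in groups of 15 per dose. Three mice per group were sacrificed at 0.5, 1, 2, 4 or 7 h, and plasma and liver compound levels were measured by LC–MS. Values were rounded to whole numbers.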

Cynomolgus monkey [19] = assay: Effect on cytokine profile in cynomolgus monkey plasma assessed as IP10 levels at 3 mg/kg, po after 24 hrs by Luminex assay (reference value: 18.5 pg/ml); type: functional, Macaca fascicularis
Summary of the method: (§3)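 Healthy cynomolgus monkeys given single oral doses of 1, 3, 9 and 30 mg/kg, with a 2-week wash-out planned between doses. Systemic cytokine levels in plasma were sampled at 0.5, 1, 2, 4, 9 and 24 h postdose.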

Cynomolgus monkey [20] = assay: Induction of G-CSF in cynomolgus monkey plasma at 30 mg/kg, po after 24 hrs by Luminex assay (reference value: 85 pg/ml); type: functional, Macaca fascicularis; summary of the method: as §3
[21] = Solubility of the compound in FaSSIF; type: physicochemical
Liver [22] = assay: Proinflammatory activity in C57BL/6J mouse liver assessed as CXCL-1 levels at 30 mg/kg, po by multiplex assay (reference value: 25 pg/g); type: functional
Cynomolgus monkey [23] = assay: Activation of monocytes in cynomolgus monkey plasma assessed as upregulation of MIP1 levels at 30 mg/kg, po after 24 hrs by Luminex assay (reference value: 37 pg/ml); type: functional, Macaca fascicularis
Cynomolgus monkey [24] = assay: Anti-inflammatory activity in cynomolgus monkey plasma assessed as IL-10 levels at 30 mg/kg, po after 24 hrs by Luminex assay (reference value: 195 pg/ml); type: functional, Macaca fascicularis
Liver [25] = assay: Effect on cytokine profile in C57BL/6J mouse liver assessed as IFNgamma levels at 3 mg/kg, po by multiplex assay; type: functional; summary of the method: as §1
Plasma [26] = assay: Proinflammatory activity in C57BL/6J mouse plasma assessed as TNFalpha levels at 0.3 mg/kg, po by multiplex assay (reference value: 70 pg/ml); type: functional, organism-based

For `CCC[C@@H](CCO)Nc1nc(N)nc2c(F)cccc12`, the Activity (Cynomolgus monkey [1]) was 75 pg/mL, the Activity (Plasma [2]) was 335 pg/mL and the Activity (Cynomolgus monkey [3]) was “Active”. The Activity (Plasma [4]) was 5170 pg/mL, the “fold change (FC)” value (Cynomolgus monkey [5]) was 55 and the Activity (Cynomolgus monkey [6]) was 1275 pg/mL. The Activity (Plasma [7]) was “Below limit of detection”, the Activity (Liver [8]) was “Below limit of detection” and the Cmax [9] was 7610 ng/g. For the same compound, the Activity (Mus musculus) was “Toxic”, the Activity (Plasma [10]) was “Below limit of detection” and the “fold change (FC)” value (Hepatocyte) was 2.6. For the same compound, the hepatic extraction ratio [11] was 0.74, the Cmax [12] was 813 ng/mL and the Activity (Plasma [13]) was >10000 pg/mL. For the same compound, the Activity (Liver [14]) was “Below limit of detection”, the Activity (Plasma [15]) was >10000 pg/mL and the AUC(0-t) [16] was 5200 ng·h/mL. For the same compound, the microsomal CLint at 1 µM [17] was 24 µL/min/mg, the AUClast [18] was 7160 ng·h/g and the Activity (Cynomolgus monkey [19]) was 1490 pg/mL. The Activity (Cynomolgus monkey [20]) was 1135 pg/mL, the solubility [21] was > 4000 µg/mL and the Activity (Liver [22]) was >83333 pg/g. For the same compound, the Activity (Cynomolgus monkey [23]) was 560 pg/mL, the Activity (Cynomolgus monkey [24]) was 9135 pg/mL and the Activity (Liver [25]) was 150 pg/g. For the same compound, the Activity (Plasma [26]) was “Below limit of detection”.
